Test results as given in ChEMBL document CHEMBL2321669, “Discovery, biological evaluation, and structure-activity and -selectivity relationships of 6'-substituted (E)-2-(benzofuran-3(2H)-ylidene)-N-methylacetamides, a novel class of potent and selective monoamine oxidase inhibitors” (J Med Chem, 2013).

Columns and labels:
[1] = target: T1, Amine oxidase [flavin-containing] A (Rattus norvegicus, UniProt P21396); experiment: Inhibition of MAO-A in Sprague-Dawley rat brain mitochondrial suspension using kynuramine as substrate incubated for 5 mins prior to substrate addition measured for 5 mins by spectrophotometry
T1 sequence (P21396 whole entry): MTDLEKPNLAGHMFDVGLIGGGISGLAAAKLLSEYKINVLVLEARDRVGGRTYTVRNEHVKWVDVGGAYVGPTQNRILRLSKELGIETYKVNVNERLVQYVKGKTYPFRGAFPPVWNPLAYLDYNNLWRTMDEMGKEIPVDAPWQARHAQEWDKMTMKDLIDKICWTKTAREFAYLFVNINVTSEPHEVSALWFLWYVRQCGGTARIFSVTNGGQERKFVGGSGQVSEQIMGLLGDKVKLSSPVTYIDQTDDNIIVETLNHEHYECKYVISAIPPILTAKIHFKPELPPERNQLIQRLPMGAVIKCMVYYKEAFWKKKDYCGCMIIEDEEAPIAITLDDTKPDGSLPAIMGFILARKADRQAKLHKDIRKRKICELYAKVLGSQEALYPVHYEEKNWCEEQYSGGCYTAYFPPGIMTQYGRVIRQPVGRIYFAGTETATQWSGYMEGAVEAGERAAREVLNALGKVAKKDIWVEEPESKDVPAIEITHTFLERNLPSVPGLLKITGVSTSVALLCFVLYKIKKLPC

[2] = target: T2, Amine oxidase [flavin-containing] B (Rattus norvegicus, UniProt P19643); experiment: Inhibition of MAO-B in Sprague-Dawley rat brain mitochondrial suspension using kynuramine as substrate at 10 uM incubated for 5 mins prior to substrate addition measured for 5 mins by spectrophotometry
T2 sequence (P19643 whole entry): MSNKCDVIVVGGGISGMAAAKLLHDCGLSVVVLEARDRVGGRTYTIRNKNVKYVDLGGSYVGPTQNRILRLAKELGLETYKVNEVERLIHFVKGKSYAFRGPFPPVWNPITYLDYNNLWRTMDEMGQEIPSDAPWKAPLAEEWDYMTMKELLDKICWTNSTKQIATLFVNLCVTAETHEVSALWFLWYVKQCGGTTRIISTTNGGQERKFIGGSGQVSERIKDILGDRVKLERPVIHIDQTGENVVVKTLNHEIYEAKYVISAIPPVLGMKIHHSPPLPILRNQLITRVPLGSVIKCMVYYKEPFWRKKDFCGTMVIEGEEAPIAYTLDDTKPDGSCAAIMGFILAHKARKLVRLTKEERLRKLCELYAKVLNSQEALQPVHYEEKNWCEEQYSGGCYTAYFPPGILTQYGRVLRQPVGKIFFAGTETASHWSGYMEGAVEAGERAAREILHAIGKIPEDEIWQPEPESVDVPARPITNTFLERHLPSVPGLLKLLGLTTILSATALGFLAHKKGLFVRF
Method in brief: (§1)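 Crude brain mitochondria from male Sprague-Dawley rats (200–250 g), used at 1 mg/mL. Isoforms separated with clorgyline or (−)-L-deprenyl, both irreversible at 250 nM. 5 min preincubation with compound, final DMSO 5% (v/v). Kynuramine then added at 60 μM (KM), and 4-hydroxyquinoline formation was followed at 314 nm for 5 min. IC50 by nonlinear regression of inhibition vs −log concentration, or % inhibition at 10 or 20 μM. Mean of 2–3 independent experiments.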

[3] = target: T1, Amine oxidase [flavin-containing] A; experiment: Inhibition of MAO-A in Sprague-Dawley rat brain mitochondrial suspension using kynuramine as substrate at 10 uM incubated for 5 mins prior to substrate addition measured for 5 mins by spectrophotometry
Method in brief: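 Male Sprague-Dawley rat brain (200–250 g) crude mitochondrial fraction, 1 mg/mL, stored at −40 °C in isotonic phosphate/KCl buffer pH 7.4. Selective irreversible inhibitors clorgyline and (−)-L-deprenyl (250 nM each) used to separate isoform activities. Test compound preincubated 5 min, final DMSO 5% (v/v). Kynuramine 90 μM (KM) added, 4-hydroxyquinoline formation read at 314 nm for 5 min. […] Mean of 2–3 independent experiments.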

[4] = target: T2, Amine oxidase [flavin-containing] B; experiment: Inhibition of MAO-B in Sprague-Dawley rat brain mitochondrial suspension using kynuramine as substrate incubated for 5 mins prior to substrate addition measured for 5 mins by spectrophotometry; method in brief: as §1
[5] = target: T1, Amine oxidase [flavin-containing] A; experiment: Ratio of moclobemide IC50 to compound IC50 for Sprague-Dawley rat brain MAO-A
[6] = target: T2, Amine oxidase [flavin-containing] B; experiment: Inhibition of MAO-B in Sprague-Dawley rat brain mitochondrial suspension using kynuramine as substrate at 20 uM incubated for 5 mins prior to substrate addition measured for 5 mins by spectrophotometry; method in brief: as §1

Structure (SMILES) | IC50 [1] [nM] | inhibition at 10 µM [2] [%] | also measured
CNC(=O)/C=C1/COc2c1ccc(OS(=O)(=O)c1ccccc1)c2C | 9.8 | 5 | –
CNC(=O)/C=C1/COc2cc(OS(=O)(=O)c3cccc(Cl)c3)ccc21 | 41 | 0 | –
CNC(=O)/C=C1/COc2cc(OS(=O)(=O)CCC(F)(F)F)ccc21 | 9.1 | 17 | –
CNC(=O)c1cc(=O)oc2cc(OS(=O)(=O)c3cccc(Cl)c3)ccc12 | – | 9 | inhibition at 10 µM [3]: 8%
CNC(=O)/C=C1/COc2cc(OS(=O)(=O)c3ccc(Cl)cc3)ccc21 | 12 | 6 | –
CNC(=O)/C=C1/COc2cc(OS(=O)(=O)c3ccc(Cl)s3)ccc21 | 16 | 6 | –
CCNC(=O)/C=C1/COc2cc(OS(=O)(=O)c3cccc(Cl)c3)ccc21 | 4200 | 0 | –
CNC(=O)/C=C1/COc2cc(OS(=O)(=O)c3cccc(C#N)c3)ccc21 | 19 | 0 | –
CNC(=O)Cc1cc(=O)oc2cc(OS(=O)(=O)c3cccc(Cl)c3)ccc12 | 111 | – | IC50 [4]: 8300 nM
CNC(=O)/C=C1/COc2cc(OS(=O)(=O)c3ccc(OC)cc3)ccc21 | 11 | 0 | –
CNC(=O)/C=C1/COc2cc(OS(=O)(=O)c3ccc(S(C)(=O)=O)cc3)ccc21 | 19 | 0 | –
CNC(=O)Cc1coc2cc(OS(=O)(=O)c3cccc(Cl)c3)ccc12 | 409 | 4 | –
CNC(=O)/C=C1/COc2cc(OS(=O)(=O)c3ccccc3)ccc21 | 34 | 0 | –
CNC(=O)/C=C1/COc2c1ccc(OS(=O)(=O)c1ccc(OC)cc1)c2C | 7 | 0 | Ratio IC50 [5]: 1000
CNC(=O)/C=C1/COc2cc(OS(=O)(=O)c3ccc(C(C)=O)cc3)ccc21 | 29 | 0 | –
CNC(=O)/C=C1/COc2cc(OCc3cccc(Cl)c3)ccc21 | 427 | – | IC50 [4]: 36 nM
O=C(NCCN1CCOCC1)c1ccc(Cl)cc1 [MOCLOBEMIDE] | – | 0 | –
CC(C)NC(=O)/C=C1/COc2cc(OS(=O)(=O)c3cccc(Cl)c3)ccc21 | – | 1 | inhibition at 10 µM [3]: 14%
CNC(=O)/C=C1/COc2c1ccc(OS(=O)(=O)CCC(F)(F)F)c2C | 11 | 5 | –
CNC(=O)Cc1coc2cc(OCc3cccc(Cl)c3)ccc12 | 3100 | – | IC50 [4]: 284 nM
CNC(=O)/C=C1/COc2cc(OS(=O)(=O)c3cccc(F)c3)ccc21 | 41 | – | inhibition at 20 µM [6]: 6%
CNC(=O)/C=C1/COc2cc(OS(=O)(=O)c3ccc([N+](=O)[O-])cc3)ccc21 | 37 | 13 | –
CNC(=O)/C=C1/COc2cc(OS(=O)(=O)c3ccc(C#N)cc3)ccc21 | 45 | – | inhibition at 20 µM [6]: 10%
CNCc1cc(=O)oc2cc(OS(=O)(=O)c3cccc(Cl)c3)ccc12 | 5300 | – | IC50 [4]: 1700 nM
CNC(=O)/C=C1/COc2c1ccc(OS(=O)(=O)c1cccc(Cl)c1)c2C | 24 | 2 | –
NCc1cc(=O)oc2cc(OS(=O)(=O)c3cccc(Cl)c3)ccc12 | 997 | – | IC50 [4]: 3300 nM
CNC(=O)/C=C1/COc2c1ccc(OS(=O)(=O)c1ccc(C#N)cc1)c2C | 15 | 6 | –
CCNC(=O)Cc1coc2cc(OS(=O)(=O)c3cccc(Cl)c3)ccc12 | – | 0 | inhibition at 10 µM [3]: 31%
O=C1COc2cc(OS(=O)(=O)c3cccc(Cl)c3)ccc21 | – | 0 | inhibition at 10 µM [3]: 17%
